Measurements as given in publication PMC10527432 (Cell, 2023).
“Also recorded” adds a separate entry of the source. Read-outs that look alike come from different tables or passages of the source.

Legend:
[1] = target: α-Syn fibrils (Homo sapiens, UniProt P37840); assay: [18F]-F0502B saturation binding assay with α-Syn PFFs; settings: read-out: KD, α-Syn fibrils, 1 μM PFFs
Procedure, shortened: (§1)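 PFFs (1 μM) were incubated with [18F]-labelled test compound (5–900 nM) for 1 h at 37 °C in 30 mM Tris-HCl pH 7.4, 0.1% BSA, 0.5% sodium ascorbate. Nonspecific binding was defined with 2 μM unlabeled compound. Samples were filtered, washed twice and counted by scintillation, in duplicate. Kd and Bmax were obtained by nonlinear fit to Y = Bmax*X/(X+Kd).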

[2] = target: Aβ1–42 fibrils (Homo sapiens, UniProt P05067); assay: [18F]-F0502B saturation binding assay with Aβ PFFs; settings: read-out: KD, Aβ fibrils, 1 μM PFFs
Chain of Aβ1–42 fibrils (P05067 672-713 limits assumed): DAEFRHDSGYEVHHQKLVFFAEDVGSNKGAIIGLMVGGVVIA
Procedure, shortened: as §1

[3] = target: Tau fibrils (Homo sapiens, UniProt P10636); assay: [18F]-F0502B saturation binding assay with Tau PFFs; settings: read-out: KD, Tau fibrils, 1 μM PFFs
Chain of Tau fibrils (P10636 1-441 isoform P10636-8): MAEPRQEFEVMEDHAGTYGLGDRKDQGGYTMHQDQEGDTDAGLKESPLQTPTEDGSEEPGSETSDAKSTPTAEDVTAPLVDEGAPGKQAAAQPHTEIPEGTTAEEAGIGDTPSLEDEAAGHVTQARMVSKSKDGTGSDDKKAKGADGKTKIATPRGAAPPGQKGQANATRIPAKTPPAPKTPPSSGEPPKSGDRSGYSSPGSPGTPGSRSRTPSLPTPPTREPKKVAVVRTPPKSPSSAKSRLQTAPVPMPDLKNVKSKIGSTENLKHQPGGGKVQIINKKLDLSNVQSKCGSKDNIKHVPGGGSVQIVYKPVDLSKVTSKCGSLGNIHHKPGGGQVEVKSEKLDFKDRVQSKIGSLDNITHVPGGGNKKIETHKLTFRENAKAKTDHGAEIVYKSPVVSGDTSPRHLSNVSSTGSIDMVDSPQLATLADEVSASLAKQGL
Procedure, shortened: as §1

[4] = target: Aβ fibrils in AD patients (Homo sapiens, UniProt P05067); assay: Saturation binding assay with insoluble Aβ fraction from AD brain
Chain of Aβ fibrils in AD patients (P05067 672-711 limits assumed): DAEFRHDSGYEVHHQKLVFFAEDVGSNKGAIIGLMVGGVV
Procedure, shortened: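 Insoluble Aβ was extracted from AD gray matter by homogenization in 0.32 M sucrose, mesh sieving, and centrifugation in 1 M sucrose. This was followed by collagenase/dispase (2 mg/ml) digestion for 16 h at 37 °C and a discontinuous 1.05–1.8 M sucrose gradient.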

[5] = target: Tau fibrils in AD patients (Homo sapiens, UniProt P10636); assay: Saturation binding assay with insoluble Tau fraction from AD brain
Chain of Tau fibrils in AD patients (P10636 623-708 limits assumed): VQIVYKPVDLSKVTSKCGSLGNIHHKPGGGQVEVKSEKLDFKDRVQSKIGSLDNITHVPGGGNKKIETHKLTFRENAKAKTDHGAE
Procedure, shortened: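 Insoluble Tau was extracted from AD brain in 10 mM Tris-HCl pH 7.4, 0.8 M NaCl, 1 mM EGTA, 10% sucrose. Sequential centrifugations up to 100,000 × g were performed at 4 °C. The pellet was resuspended in 20 mM Tris-HCl pH 7.4, 100 mM NaCl and run over a Superose 6 column.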

[6] = target: α-Syn PFFs (Homo sapiens, UniProt P37840); assay: Fibril binding assay; settings: fluorescence, 0.08 μM fibrils, 5 μM compound
Procedure, shortened: (§2)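 In the fluorescence screen, test compound (5 μM) in 50 mM Tris-HCl, 50 mM NaCl, pH 7.4 was added to fibrils or monomers (0.08 μM) in triplicate wells. Fluorescence was read at each compound's own excitation/emission wavelengths. α-Syn fibrils were commercial, dissolved to 1 mg/ml in PBS. Tau PFFs were assembled from 3 mg/mL protein with 12.5 μM heparin for 7 days at 37 °C with shaking; mixed 3R-4R fibrils used 0N3R and 2N4R at 1.5 mg/ml each.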

[7] = target: Aβ PFFs (Homo sapiens, UniProt P05067); assay: Fibril binding assay; settings: fluorescence; 0.08 μM fibrils, 5 μM compound
Chain of Aβ PFFs (P05067 672-713 limits assumed): as the sequence (P05067 672-713 limits assumed) above

[8] = target: Tau PFFs (Homo sapiens, UniProt P10636); assay: Fibril binding assay; settings: fluorescence; 0.08 μM fibrils, 5 μM compound; regardless of 3R or 4R Tau
Chain of Tau PFFs (P10636 1-441 isoform P10636-8): as the sequence (P10636 1-441 isoform P10636-8) above
Procedure, shortened: as §2

[9] = target: α-Syn deposits in PD/DLB brain homogenates (Homo sapiens, UniProt P37840); type: binding
Procedure, shortened: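 Brain lysates from 4 control and 4 patient cases were normalized for aggregate levels by pS129 western blot. Homogenates (0.2 mg/ml) were incubated with [18F]-labelled test compound (5–900 nM) for 1 h at 37 °C in 50 mM Tris-HCl, 50 mM NaCl, 0.5% sodium ascorbate, pH 7.4. Samples were then filtered, washed twice and counted by scintillation.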

[10] = target: aggregated α-Syn in PD/DLB patients (Homo sapiens, UniProt P37840); assay: Saturation binding assay with insoluble α-Syn fraction from PD/DLB brain
Procedure, shortened: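 Insoluble α-Syn was extracted from frozen PD and DLB brain in 50 mM Tris-HCl pH 7.4, 800 mM NaCl, 10 mM NaF, 5 mM EDTA at 100,000 × g. Pellets were re-extracted with buffer containing 1% Triton X-100, then 1% Triton X-100 plus 30% sucrose. A final 1% sarkosyl step ran overnight, followed by a 100,000 × g spin.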

[11] = target: aggregated α-Syn in PD brains (Homo sapiens, UniProt P37840); assay: In vitro competition assay against [3H]BF-227 in postmortem PD brain tissue; type: binding; settings: read-out: Ki against [3H]BF227; postmortem PD brain tissue homogenate
Procedure, shortened: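 Postmortem PD brain homogenate (α-Syn aggregates, no other amyloid) was used at a final 100 μg tissue/mL in PBS/0.1% BSA, pH 7.0. Unlabeled test compound (0.1–1000 nM; 0.25% DMSO final) was combined with [3H]BF-227 solution (~2 nM). 100% inhibition was defined by displacement with 1 μM unlabeled compound. Each concentration was run in triplicate, giving Ki.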

[12] = In vivo pharmacokinetics study in mice, i.v.; settings: i.v. 5 mg/kg
Procedure, shortened: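 Male ICR mice received 5 mg/kg i.v. Test compound was measured in plasma and brain homogenates at successive time points, with 3 mice per time point. Brain/plasma ratios, plasma half-life and clearance were derived; data are mean ± SD.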

[13] = Toxicology test in mice; type: in vivo; settings: C57BL/6 mice
[14] = test system: α-Syn aggregates in primary neurons; assay: Fluorescence staining of primary neurons containing α-Syn aggregates; type: cell-based, rat; settings: AAV-α-Syn + α-Syn PFFs, fluorescence microscopy
Procedure, shortened: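 Primary embryonic rat neurons were cultured at 37 °C in 5% CO2 and infected with AAV-α-Syn at DIV7. At DIV12 they received sonicated α-Syn PFFs at 100 ng/ml final, with monomer as control. Test compound was then added and binding to the intracellular aggregates was assessed by fluorescence microscopy.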

[15] = target: α-Syn deposits in mouse brain sections (Homo sapiens, UniProt P37840, A53T); assay: Staining of mouse brain sections containing α-Syn deposits; settings: SN of AAV-α-Syn A53T-injected mice
[16] = test system: α-Syn deposits in mouse brain sections; assay: as above; settings: SNCA transgenic mice treated with rotenone
[17] = test system: Aβ plaques or NFTs; assay: Counter-staining of mouse brain sections; settings: Tau P301S, 5xFAD, 3xTg mice
Procedure, shortened: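 Cortical slices from 14-month-old 3xTg, 6-month-old Tau P301S and 12-month-old 5xFAD mice were fixed and incubated with primary antibodies for 12 h at 4 °C. Alexa Fluor-conjugated secondary antibodies were applied for 3 h at room temperature, with DAPI (1 μg/ml) nuclear counterstain. Slices were imaged by confocal microscopy.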

[18] = target: α-Syn pathology in DLB and MSA patient brain (Homo sapiens, UniProt P37840); assay: Staining of DLB and MSA patient brain sections; settings: DLB and MSA patients
[19] = test system: Aβ plaques or NFTs in AD; assay: Counter-staining of AD patient brain sections; set-up: species or system human; settings: AD patients
[20] = target: α-Syn aggregates (Homo sapiens, UniProt P37840, A53T); assay: Ex vivo staining after i.v. F0502B in AAV-α-Syn A53T mice; set-up: species or system mouse; settings: 2 mg/kg i.v., 2 h
Procedure, shortened: (§3)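 Eight-month-old mice received test compound at 2 mg/kg via the tail vein, and brain sections were prepared 2 h later. Sections were stained with anti-Aβ, anti-p-Tau (AT8), anti-p-α-Syn S129 and ThS, and co-localization was assessed. Cortex was examined for 5xFAD, 3xTg and Tau P301S mice. SN was examined for mice given unilateral stereotaxic AAV9-α-Syn A53T into SN at 3 months.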

[21] = test system: Aβ or Tau aggregates; assay: Ex vivo staining after i.v. F0502B in 5xFAD, 3xTg, Tau P301S mice; set-up: species or system mouse; settings: 2 mg/kg i.v., 2 h
Procedure, shortened: as §3

[22] = target: LBs in human brain sections (Homo sapiens, UniProt P37840); assay: Autoradiography with human brain slices; type: binding; settings: PD versus AD patients; 4 nM tracer
Procedure, shortened: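 Post-mortem human brain slices, stored at −20 °C, were preincubated in PBS + 0.1% BSA (pH 7.4) to reach room temperature. They were then incubated with [18F]-labelled tracer at room temperature for 30 min, rinsed in cold buffer and once in distilled water, and dried. Slices were exposed to imaging plates for 3 h before development.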

[23] = target: α-Syn aggregates in macaque brain (Homo sapiens, UniProt P37840, A53T); assay: PET imaging in non-human primate PD models; type: in vivo, rhesus macaques; settings: macaques injected with AAV-α-Syn A53T
[24] = test system: α-Syn aggregates in macaque brain; assay: PET imaging in non-human primate PD models; type: in vivo, rhesus macaques; settings: control macaques
[25] = test system: α-Syn aggregation; settings: cited from earlier work
[26] = test system: synthetic α-Syn aggregates and Aβ fibrils; settings: cited from earlier work

## Cc1cc2nc(/C=C/c3ccc(O)c(Br)c3)sc2cc1N(C)CCOCCF [[^18F]-F0502B]
[1]
  Kd: 11 nM
[2]
  Kd: 109 nM
[3]
  Kd: 120 nM
[4]; read-out: KD, Aβ fibrils in AD patients
  Kd: 108 nM
[5]; read-out: KD, Tau fibrils in AD patients
  Kd: 151 nM

## Cc1cc2nc(/C=C/c3ccc(O)c(Br)c3)sc2cc1N(C)CCOCCF [F0502B]
[6]; counter screening
  binding selectivity toward α-Syn PFFs versus Aβ and Tau PFFs: stronger binding affinity with α-Syn PFFs than with Aβ and Tau PFFs
[6]; ThT positive control
  binding activities toward α-Syn PFFs: specifically bound α-Syn fibrils
[7]
  binding to Aβ fibrils: poorly bound
[8]
  binding to Tau fibrils: poorly bound
[9]; read-out: KD for α-Syn deposits in PD brains, PD brains
  Kd: 4.26 to 7.32 nM
[9]; read-out: Kd, DLB brain homogenates, unfractionated human DLB brain homogenates
  Kd: 9.79 nM
[9]; read-out: Kd, PD brain homogenates, unfractionated human PD brain homogenates
  Kd: 4.26 nM
[10]; read-out: KD, aggregated α-Syn in DLB patients, DLB
  Kd: 6.23 nM
[10]; read-out: KD, aggregated α-Syn in PD patients, PD
  Kd: 3.68 nM
[11]
  Ki: 3.4 nM
[12]
  Cl rate: approximately 33.6 L/h/kg
  plasma half-life t1/2: 6.9 min
[12]; 1 min
  brain versus plasma (B/P) ratio: 0.106
[12]; 1 h
  brain versus plasma (B/P) ratio: 13.37
[13]
  effect on complete cell count or liver/renal functions: did not alter complete cell count or liver/renal functions
[14]
  signals in neurons with α-Syn aggregates: specific association of F0502B with α-Syn aggregates
[15]
  staining of α-Syn deposits in mouse brain sections: specific association of F0502B with α-Syn aggregates
[16]
  staining of α-Syn inclusions: stained the α-Syn inclusions that were positive for p-S129 and 5G4
[17]
  staining of Aβ plaques or NFTs in mouse brain sections: but not Aβ plaques or NFTs; also recorded: weakly associated with Aβ aggregates
[18]
  staining of α-Syn pathology in patient brain slides: specific association of F0502B with α-Syn aggregates
[19]
  staining of Aβ plaques or NFTs in AD brains: but not Aβ plaques or NFTs
[20]
  ex vivo staining of α-Syn aggregates after i.v. injection: selectively stains α-Syn aggregates
[21]
  ex vivo staining of Aβ or Tau aggregates after i.v. injection: not Aβ or Tau aggregates

## Cc1cc2nc(/C=C/c3ccc(O)c(Br)c3)sc2cc1N(C)CCOCC[18F] [[^18F]-F0502B]
[9]; total and nonspecific binding curves, frontal cortex
  specific binding in PD/AD/healthy control tissues: only specific binding with PD tissues but not AD or control tissues
[10]; DLB
  Bmax, aggregated α-Syn in DLB patients: 12.30 fmol/nmol
[10]; PD
  Bmax, aggregated α-Syn in PD patients: 14.95 fmol/nmol
[4]
  Bmax, Aβ fibrils in AD patients: 2.34 fmol/nmol
[5]
  Bmax, Tau fibrils in AD patients: 1.14 fmol/nmol
[22]
  autoradiographic binding to human brain sections: selectively associated with LBs in brain sections from PD but not AD patients
[23]
  PET signal in brain: demonstrable signals in the striatal regions
[24]
  PET signal in brain: devoid of radiotracer retention

## thioflavin-S [ThS, reference compound]
[15]
  staining of α-Syn deposits in mouse brain sections: stained all of these aggregates
[17]
  staining of Aβ plaques or NFTs in mouse brain sections: stained all of these aggregates

## Oc1ccc(-c2cc(-c3cccc(Br)c3)n[nH]2)cc1O [anle138c]
[25]
  inhibition of α-Syn aggregation: complete the inhibition of α-Syn aggregation; also recorded: strong inhibition of α-Syn aggregation

## CN(C)c1ncc(/C=C/c2nc3ccc(OCCF)cc3o2)s1 [BF-227]
[26]
  binding to α-Syn aggregates and Aβ fibrils in vitro: binds to both synthetic α-Syn aggregates and Aβ fibrils in vitro
